Data from ChEMBL document CHEMBL1138207, “Engineering of a VPAC2 receptor peptide agonist to impart dipeptidyl peptidase IV stability and enhance in vivo glucose disposal” (J Med Chem, 2006).

Legend:
[1] = target: T1, Pituitary adenylate cyclase-activating polypeptide type I receptor (Homo sapiens, UniProt P41586); assay: Activity at human PAC1 receptor in CHO cells by measuring cAMP accumulation; format: cell-based
Method in brief: (§1)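 CHO cells transfected with human PAC1, VPAC1 or VPAC2 receptor were incubated with peptide for 15 min at 37 °C. Buffer: HEPES pH 7.4 saline with 1% BSA, bacitracin and 100 µM IBMX as phosphodiesterase inhibitor. cAMP was measured by competitive 125I-cAMP scintillation proximity assay. Curves were fit to a single-site model.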

[2] = target: T2, Vasoactive intestinal polypeptide receptor 1 (Homo sapiens, UniProt P32241); assay: Displacement of [125I]PACAP27 from human VPAC1 receptor expressed in CHO cells; format: cell-based
T2 sequence (P32241 whole entry): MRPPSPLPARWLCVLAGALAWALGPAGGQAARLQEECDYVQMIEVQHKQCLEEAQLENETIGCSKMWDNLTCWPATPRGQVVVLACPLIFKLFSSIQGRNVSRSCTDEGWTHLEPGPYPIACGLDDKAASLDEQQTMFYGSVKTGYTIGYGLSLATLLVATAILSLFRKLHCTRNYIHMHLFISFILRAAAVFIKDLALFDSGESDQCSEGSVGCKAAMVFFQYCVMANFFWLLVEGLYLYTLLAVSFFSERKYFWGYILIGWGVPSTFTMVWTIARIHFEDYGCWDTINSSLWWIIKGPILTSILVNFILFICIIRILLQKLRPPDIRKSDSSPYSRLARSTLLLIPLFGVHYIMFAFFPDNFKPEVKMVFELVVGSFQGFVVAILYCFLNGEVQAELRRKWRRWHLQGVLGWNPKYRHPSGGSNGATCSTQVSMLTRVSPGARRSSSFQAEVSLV
Method in brief: (§2)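 Membranes (10 µg) from CHO cells transfected with human PAC1, VPAC1 or VPAC2 receptor were incubated with 0.1 nM 125I-PACAP27 and competing peptide for 20 min at 37 °C. Buffer: 20 mM HEPES pH 7.4, 0.5% BSA, CaCl2, bacitracin. Reactions were stopped on ice. Bound ligand was collected by filtration on PEI-treated filters and counted by scintillation. Data were fit to a single-site model.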

[3] = target: T2, Vasoactive intestinal polypeptide receptor 1; assay: Activity at human VPAC1 receptor in CHO cells by measuring cAMP accumulation; format: functional, cell-based; method in brief: as §1
[4] = target: T1, Pituitary adenylate cyclase-activating polypeptide type I receptor; assay: Displacement of [125I]PACAP27 from human PAC1 receptor expressed in CHO cells; format: cell-based; method in brief: as §2

T1 sequence (P41586 whole entry): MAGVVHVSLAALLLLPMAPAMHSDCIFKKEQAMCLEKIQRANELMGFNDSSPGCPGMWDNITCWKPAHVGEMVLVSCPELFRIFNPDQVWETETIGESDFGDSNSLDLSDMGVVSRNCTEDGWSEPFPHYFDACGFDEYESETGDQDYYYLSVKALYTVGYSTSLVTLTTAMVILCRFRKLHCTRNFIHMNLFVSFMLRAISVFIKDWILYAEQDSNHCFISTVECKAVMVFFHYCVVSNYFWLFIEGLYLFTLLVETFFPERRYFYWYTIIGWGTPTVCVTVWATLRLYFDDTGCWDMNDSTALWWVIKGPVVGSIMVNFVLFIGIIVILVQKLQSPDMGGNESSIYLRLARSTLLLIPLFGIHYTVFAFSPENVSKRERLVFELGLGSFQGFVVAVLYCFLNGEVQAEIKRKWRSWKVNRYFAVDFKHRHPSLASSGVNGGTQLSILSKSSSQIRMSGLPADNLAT

CC[C@H](C)[C@H](NC(=O)CNC(=O)[C@H](CC(=O)O)NC(=O)[C@H](CO)NC(=O)[C@@H](N)Cc1cnc[nH]1)C(=O)N[C@@H](Cc1ccccc1)C(=O)N[C@H](C(=O)N[C@@H](CC(=O)O)C(=O)N[C@@H](CO)C(=O)N[C@@H](Cc1ccc(O)cc1)C(=O)N[C@@H](CO)C(=O)N[C@@H](CCCN=C(N)N)C(=O)N[C@@H](Cc1ccc(O)cc1)C(=O)N[C@@H](CCCN=C(N)N)C(=O)N[C@@H](CCCCN)C(=O)N[C@@H](CCC(N)=O)C(=O)N[C@@H](CCSC)C(=O)N[C@@H](C)C(=O)N[C@H](C(=O)N[C@@H](CCCCN)C(=O)N[C@@H](CCCCN)C(=O)N[C@@H](Cc1ccc(O)cc1)C(=O)N[C@@H](CC(C)C)C(=O)N[C@@H](C)C(=O)N[C@@H](C)C(=O)N[C@H](C(=O)N[C@@H](CC(C)C)C(=O)O)C(C)C)C(C)C)[C@@H](C)O
EC50 [1]: 0.13 nM | IC50 [2]: 12 nM | EC50 [3]: 0.6 nM | IC50 [4]: 3 nM
